Legend:
[1] = molecular target: T1, Small conductance calcium-activated potassium channel (Rattus norvegicus, UniProt P70604+P70606+P70605); test: Displacement of [125I]apamin from SK channel in Wistar rat cortex
In short: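 Rat cortex synaptosomes (0.2 mg protein/mL) incubated 1 h at 0 °C with 10 pM 125I-apamin and eight drug concentrations (10-4.5 to 10^-8 M) in 10 mM Tris-HCl pH 7.5, 5.4 mM KCl, 0.1% BSA. Nonspecific binding defined with 0.1 µM unlabeled apamin. Filtration on PEI-coated GF/C filters, scintillation counting, curve fitting.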

[2] = molecular target: Small conductance calcium-activated potassium channel (Rattus norvegicus) (UniProt P70604+P70606+P70605); test: Displacement of [125I]apamin from SK channel in Wistar rat cortex at 10 uM
[3] = molecular target: T1, Small conductance calcium-activated potassium channel; test: Blockade of SK channel in Wistar rat brain assessed as inhibition of apamin-sensitive after-hyperpolarisation
In short: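 Apamin-sensitive AHP area (mV s) measured as percent reduction, normalized to block by 300 nM apamin; four sweeps averaged. IC50 from Hill equation fit; mean ± SD, n = 3.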

SMILES	Ki [1]	Activity [2]	IC50 [3]
COc1cc2cc[n+](C)c(Cc3cccc(Cc4c5cc(OC)c(OC)cc5cc[n+]4C)c3)c2cc1OC.[I-].[I-]	106 nM	> 58%	–
COc1cc2cc[n+](C)c(Cc3ccccc3Cc3c4cc(OC)c(OC)cc4cc[n+]3C)c2cc1OC.[I-].[I-]	33 nM	> 58%	3800 nM
COc1cc2cc[n+](C)c(Cc3ccccc3Cc3c4c(OC)c(OC)c(OC)cc4cc[n+]3C)c2c(OC)c1OC.[I-].[I-]	35 nM	> 58%	4100 nM
C[n+]1ccc2ccccc2c1CCCCCc1c2ccccc2cc[n+]1C.[I-].[I-]	1465 nM	> 58%	–
COc1cc2cc[n+](C)c(CCCCc3c4cc(OC)c(OC)cc4cc[n+]3C)c2cc1OC.[I-].[I-]	164 nM	> 58%	–
C[n+]1ccc2ccccc2c1Cc1ccc(Cc2c3ccccc3cc[n+]2C)cc1.[I-].[I-]	1103 nM	> 58%	–
Cc1cc(N)c2ccccc2[n+]1CCCCCCCCCC[n+]1c(C)cc(N)c2ccccc21.[Cl-].[Cl-] [DEQUALINIUM CHLORIDE]	221 nM	> 58%	–
COc1cc2cc[n+](C)c(CCCCCc3c4cc(OC)c(OC)cc4cc[n+]3C)c2cc1OC.[I-].[I-]	150 nM	> 58%	–
COc1ccc(C[C@H]2c3cc(OC)c(OC)cc3CC[N+]2(C)C)cc1OC.[I-] [LAUDANOSINE METHIODIDE]	–	> 58%	15000 nM
COc1cc2cc[n+](C)c(Cc3ccc(Cc4c5cc(OC)c(OC)cc5cc[n+]4C)cc3)c2cc1OC.[I-].[I-]	163 nM	> 58%	–
COc1cc2cc[n+](C)c(Cc3ccc(Cc4c5c(OC)c(OC)c(OC)cc5cc[n+]4C)cc3)c2c(OC)c1OC.[I-].[I-]	280 nM	> 58%	–
COc1cc2cc[n+](C)c(CCCc3c4c(OC)c(OC)c(OC)cc4cc[n+]3C)c2c(OC)c1OC.[I-].[I-]	90 nM	> 58%	–
C[n+]1ccc2ccccc2c1Cc1ccccc1Cc1c2ccccc2cc[n+]1C.[I-].[I-]	438 nM	> 58%	–
COc1cc2cc[n+](C)c(CCCc3c4cc(OC)c(OC)cc4cc[n+]3C)c2cc1OC.[I-].[I-]	196 nM	> 58%	–
COc1cc2cc[n+](C)c(CCCCc3c4c(OC)c(OC)c(OC)cc4cc[n+]3C)c2c(OC)c1OC.[I-].[I-]	42 nM	> 58%	4400 nM
COc1cc2cc[n+](C)c(Cc3cccc(Cc4c5c(OC)c(OC)c(OC)cc5cc[n+]4C)c3)c2c(OC)c1OC.[I-].[I-]	23 nM	> 58%	2400 nM
C[n+]1ccc2ccccc2c1CCCc1c2ccccc2cc[n+]1C.[I-].[I-]	1687 nM	> 58%	–
C[n+]1ccc2ccccc2c1Cc1cccc(Cc2c3ccccc3cc[n+]2C)c1.[I-].[I-]	132 nM	> 58%	–
C[n+]1ccc2ccccc2c1CCCCc1c2ccccc2cc[n+]1C.[I-].[I-]	1962 nM	> 58%	–
